Non-standard residues stand in square brackets, D forms with d. Residues, ends and D or L forms follow the SMILES beside them. d2Nal = N[C@H](Cc1ccc2ccccc2c1)C(=O)O
Tested on: Candida albicans
Test: Inhibition of Candida albicans at 100 uM concentration.
Format: functional
Outline: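 Five C. albicans clinical isolates plus ATCC 24433, grown 48 h at 32 °C in Sabouraud dextrose broth to stationary phase, washed in distilled water. 1×10^6 yeast in water exposed to peptide at 10^-4 M final, 2 h at 37 °C; water controls. Diluted to ~100 organisms/mL, 1 mL plated on blood agar, 48 h at 37 °C, colonies counted. Triplicates.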

Compound	inhibition at 100 µM
CC(C)[C@H](NC(=O)[C@H](CO)NC(=O)[C@H](CCCCN)NC(=O)CNC(=O)[C@H](Cc1c[nH]c2ccccc12)NC(=O)[C@H](CCCN=C(N)N)NC(=O)[C@@H](Cc1ccc2ccccc2c1)NC(=O)[C@@H](N)Cc1c[nH]cn1)C(N)=O	73.9%
CC(C)[C@H](NC(=O)[C@H](Cc1ccccc1)NC(=O)[C@H](CCCCN)NC(=O)CNC(=O)[C@H](Cc1c[nH]c2ccccc12)NC(=O)[C@H](CCCNC(=N)N)NC(=O)[C@H](Cc1ccccc1)NC(=O)[C@@H](N)Cc1cnc[nH]1)C(N)=O	97.5%
CC(C)[C@H](NC(=O)[C@H](Cc1ccccc1)NC(=O)[C@H](CCCCN)NC(=O)CNC(=O)[C@H](Cc1c[nH]c2ccccc12)NC(=O)[C@H](CCCN=C(N)N)NC(=O)[C@@H](Cc1ccc2ccccc2c1)NC(=O)[C@@H](N)Cc1c[nH]cn1)C(N)=O	67.7%
CC(C)[C@H](NC(=O)[C@@H](C)NC(=O)[C@H](CCCCN)NC(=O)CNC(=O)[C@H](Cc1c[nH]c2ccccc12)NC(=O)[C@H](CCCN=C(N)N)NC(=O)[C@@H](Cc1ccc2ccccc2c1)NC(=O)[C@@H](N)Cc1c[nH]cn1)C(N)=O	28%
CC(C)[C@@H](NC(=O)[C@H]1CCCN1C(=O)[C@H](CCCCN)NC(=O)CNC(=O)[C@H](Cc1c[nH]c2ccccc12)NC(=O)[C@H](CCCN=C(N)N)NC(=O)[C@H](Cc1ccccc1)NC(=O)[C@@H](N)Cc1c[nH]cn1)C(N)=O	82.5%
CC(C)[C@H](NC(=O)[C@@H](Cc1ccccc1)NC(=O)[C@H](CCCCN)NC(=O)CNC(=O)[C@H](Cc1c[nH]c2ccccc12)NC(=O)[C@H](CCCN=C(N)N)NC(=O)[C@@H](Cc1ccc2ccccc2c1)NC(=O)[C@@H](N)Cc1c[nH]cn1)C(N)=O	99.7%
CC(C)[C@H](NC(=O)[C@H](C)NC(=O)[C@H](CCCCN)NC(=O)CNC(=O)[C@H](Cc1c[nH]c2ccccc12)NC(=O)[C@H](CCCN=C(N)N)NC(=O)[C@@H](Cc1ccc2ccccc2c1)NC(=O)[C@@H](N)Cc1c[nH]cn1)C(N)=O	69.2%
CC(C)[C@H](NC(=O)[C@H](CC(=O)O)NC(=O)[C@H](CCCCN)NC(=O)CNC(=O)[C@H](Cc1c[nH]c2ccccc12)NC(=O)[C@H](CCCN=C(N)N)NC(=O)[C@H](Cc1ccccc1)NC(=O)[C@@H](N)Cc1c[nH]cn1)C(N)=O	15.7%
CC(C)[C@H](NC(=O)[C@H](CCCCN)NC(=O)[C@H](CCCCN)NC(=O)CNC(=O)[C@H](Cc1c[nH]c2ccccc12)NC(=O)[C@H](CCCN=C(N)N)NC(=O)[C@@H](Cc1ccc2ccccc2c1)NC(=O)[C@@H](N)Cc1c[nH]cn1)C(N)=O	83.8%
CC(C)[C@H](NC(=O)[C@H]1CCCN1C(=O)[C@H](CCCCN)NC(=O)CNC(=O)[C@H](Cc1c[nH]c2ccccc12)NC(=O)[C@H](CCCN=C(N)N)NC(=O)[C@@H](Cc1ccccc1)NC(=O)[C@@H](N)Cc1c[nH]cn1)C(N)=O	80.5%
CC(C)[C@H](NC(=O)[C@@H](CC(=O)O)NC(=O)[C@H](CCCCN)NC(=O)CNC(=O)[C@H](Cc1c[nH]c2ccccc12)NC(=O)[C@H](CCCN=C(N)N)NC(=O)[C@@H](Cc1ccccc1)NC(=O)[C@@H](N)Cc1c[nH]cn1)C(N)=O	3.7%
CC(C)[C@H](NC(=O)[C@H](C)NC(=O)[C@H](CCCCN)NC(=O)CNC(=O)[C@H](Cc1c[nH]c2ccccc12)NC(=O)[C@H](CCCN=C(N)N)NC(=O)[C@H](Cc1ccccc1)NC(=O)[C@@H](N)Cc1c[nH]cn1)C(N)=O	46.1%
CC(C)[C@H](NC(=O)[C@H](CCC(=O)O)NC(=O)[C@H](CCCCN)NC(=O)CNC(=O)[C@H](Cc1c[nH]c2ccccc12)NC(=O)[C@H](CCCN=C(N)N)NC(=O)[C@@H](Cc1ccc2ccccc2c1)NC(=O)[C@@H](N)Cc1c[nH]cn1)C(N)=O	32.3%
CC(C)[C@H](NC(=O)[C@H](CC(=O)O)NC(=O)[C@H](CCCCN)NC(=O)CNC(=O)[C@H](Cc1c[nH]c2ccccc12)NC(=O)[C@H](CCCN=C(N)N)NC(=O)[C@@H](Cc1ccc2ccccc2c1)NC(=O)[C@@H](N)Cc1c[nH]cn1)C(N)=O	16.8%
CC(C)[C@H](NC(=O)[C@@H](Cc1ccccc1)NC(=O)[C@H](CCCCN)NC(=O)CNC(=O)[C@H](Cc1c[nH]c2ccccc12)NC(=O)[C@H](CCCN=C(N)N)NC(=O)[C@@H](Cc1ccccc1)NC(=O)[C@@H](N)Cc1c[nH]cn1)C(N)=O	89.6%
CC(C)[C@H](NC(=O)[C@@H](C)NC(=O)[C@H](CCCCN)NC(=O)CNC(=O)[C@H](Cc1c[nH]c2ccccc12)NC(=O)[C@H](CCCN=C(N)N)NC(=O)[C@H](Cc1ccccc1)NC(=O)[C@@H](N)Cc1c[nH]cn1)C(N)=O	12.8%
CC(C)[C@H](NC(=O)[C@@H](Cc1ccccc1)NC(=O)[C@H](CCCCN)NC(=O)CNC(=O)[C@H](Cc1c[nH]c2ccccc12)NC(=O)[C@H](CCCN=C(N)N)NC(=O)[C@H](Cc1ccccc1)NC(=O)[C@@H](N)Cc1c[nH]cn1)C(N)=O	90.8%
CC(C)[C@H](NC(=O)CNC(=O)[C@H](CCCCN)NC(=O)CNC(=O)[C@H](Cc1c[nH]c2ccccc12)NC(=O)[C@H](CCCN=C(N)N)NC(=O)[C@@H](Cc1ccc2ccccc2c1)NC(=O)[C@@H](N)Cc1c[nH]cn1)C(N)=O	36.2%
CC(C)[C@H](NC(=O)[C@@H](CC(=O)O)NC(=O)[C@H](CCCCN)NC(=O)CNC(=O)[C@H](Cc1c[nH]c2ccccc12)NC(=O)[C@H](CCCN=C(N)N)NC(=O)[C@H](Cc1ccccc1)NC(=O)[C@@H](N)Cc1c[nH]cn1)C(N)=O	5.9%
CC(C)[C@H](NC(=O)[C@H](Cc1ccccc1)NC(=O)[C@H](CCCCN)NC(=O)CNC(=O)[C@H](Cc1c[nH]c2ccccc12)NC(=O)[C@H](CCCN=C(N)N)NC(=O)[C@@H](Cc1ccccc1)NC(=O)[C@@H](N)Cc1c[nH]cn1)C(N)=O	77.7%
CC(C)[C@H](NC(=O)[C@@H]1CCCN1C(=O)[C@H](CCCCN)NC(=O)CNC(=O)[C@H](Cc1c[nH]c2ccccc12)NC(=O)[C@H](CCCN=C(N)N)NC(=O)[C@@H](Cc1ccc2ccccc2c1)NC(=O)[C@@H](N)Cc1c[nH]cn1)C(N)=O (H-H[d2Nal]RWGKPV-NH2)	95.3%
H-HFRWGAPV-NH2	26.2%
H-HFRWGKEV-NH2	11.2%
H-HFRWGKGV-NH2	41.8%
H-HFRWGKKV-NH2	41%
H-HFRWGKPA-NH2	68.4%
H-HFRWGKPL-NH2	87.4%
H-HFRWGKSV-NH2	32.3%

— ChEMBL document CHEMBL1145778, “Novel alpha-melanocyte stimulating hormone peptide analogues with high candidacidal activity” (2003)
